Test results: ChEMBL document CHEMBL1821635, “Synthesis and evaluation of aliphatic-chain hydroxamates capped with osthole derivatives as histone deacetylase inhibitors” (Eur J Med Chem, 2011)
Activity calls are given as the source filed them. No cut-off for these calls is given here.

Columns and labels:
[1] = biological target: Histone deacetylase; assay: Inhibition of HDAC from human HeLa nuclear extract using Boc-Lys(Ac)-AMC as substrate incubated 30 mins before substrate addition measured after 30 mins post substrate addition by fluorescence assay; type: protein assay
[2] = system: PC-3; assay: Antiproliferative activity against human PC3 cells after 48 hrs by SRB assay; type: functional
Outline: (§1)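 Cells seeded in medium with 5% FBS; after 24 h a T0 set fixed with 10% TCA. Compound or vehicle (0.1% DMSO) added for 48 h, then fixed with 10% TCA, stained with 0.4% SRB in 1% acetic acid, bound dye solubilized in 10 mM Trizma base, absorbance at 515 nm. GI50 = concentration halving net protein increase versus control, from [1−(Tx−T0)/(C−T0)]×100%.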

[3] = system: A549; assay: Antiproliferative activity against human A549 cells after 48 hrs by SRB assay; type: functional; outline: as §1
[4] = Antiproliferative activity against human Hep3B cells after 48 hrs by SRB assay; type: functional, Hep 3B2; outline: as §1
[5] = biological target: Histone deacetylase 1 (Homo sapiens, UniProt Q13547); assay: Inhibition of HDAC1 using KI-177 as substrate incubated 30 mins before substrate addition measured after 30 mins post substrate addition by fluorescence assay
Histone deacetylase 1, sequence (Q13547 whole entry): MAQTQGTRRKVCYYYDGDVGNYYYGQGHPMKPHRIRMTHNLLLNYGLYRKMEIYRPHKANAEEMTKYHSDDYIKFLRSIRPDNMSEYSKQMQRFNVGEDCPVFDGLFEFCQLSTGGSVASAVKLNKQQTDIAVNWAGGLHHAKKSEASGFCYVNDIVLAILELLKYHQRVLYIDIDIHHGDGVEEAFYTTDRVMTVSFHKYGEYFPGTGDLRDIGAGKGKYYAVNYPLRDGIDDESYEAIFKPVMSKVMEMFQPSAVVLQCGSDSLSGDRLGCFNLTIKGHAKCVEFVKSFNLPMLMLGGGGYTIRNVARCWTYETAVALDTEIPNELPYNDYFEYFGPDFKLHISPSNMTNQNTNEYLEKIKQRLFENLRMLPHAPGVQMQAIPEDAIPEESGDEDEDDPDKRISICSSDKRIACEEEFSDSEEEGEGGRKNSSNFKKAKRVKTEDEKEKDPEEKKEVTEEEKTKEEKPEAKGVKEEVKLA

[6] = biological target: T1, Histone deacetylase 8 (Homo sapiens, UniProt Q9BY41); assay: Inhibition of human HDAC8 using Boc-Lys(TFA)-AMC as substrate incubated 30 mins before substrate addition measured after 30 mins post substrate addition by fluorescence assay
T1 sequence (Q9BY41 whole entry): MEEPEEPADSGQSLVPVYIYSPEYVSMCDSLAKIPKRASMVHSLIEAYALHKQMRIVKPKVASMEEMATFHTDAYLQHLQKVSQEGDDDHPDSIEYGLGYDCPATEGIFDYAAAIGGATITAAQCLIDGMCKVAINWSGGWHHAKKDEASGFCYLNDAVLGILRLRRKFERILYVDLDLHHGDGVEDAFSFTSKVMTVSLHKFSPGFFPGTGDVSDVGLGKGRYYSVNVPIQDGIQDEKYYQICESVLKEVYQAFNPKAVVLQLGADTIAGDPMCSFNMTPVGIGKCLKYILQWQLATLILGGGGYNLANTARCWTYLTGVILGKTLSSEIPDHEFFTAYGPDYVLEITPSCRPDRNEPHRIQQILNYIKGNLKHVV

[7] = biological target: Histone deacetylase 4 (Homo sapiens, UniProt P56524); assay: Inhibition of HDAC4 using Boc-Lys(TFA)-AMC as substrate incubated 30 mins before substrate addition measured after 30 mins post substrate addition by fluorescence assay
Histone deacetylase 4, sequence (P56524 whole entry): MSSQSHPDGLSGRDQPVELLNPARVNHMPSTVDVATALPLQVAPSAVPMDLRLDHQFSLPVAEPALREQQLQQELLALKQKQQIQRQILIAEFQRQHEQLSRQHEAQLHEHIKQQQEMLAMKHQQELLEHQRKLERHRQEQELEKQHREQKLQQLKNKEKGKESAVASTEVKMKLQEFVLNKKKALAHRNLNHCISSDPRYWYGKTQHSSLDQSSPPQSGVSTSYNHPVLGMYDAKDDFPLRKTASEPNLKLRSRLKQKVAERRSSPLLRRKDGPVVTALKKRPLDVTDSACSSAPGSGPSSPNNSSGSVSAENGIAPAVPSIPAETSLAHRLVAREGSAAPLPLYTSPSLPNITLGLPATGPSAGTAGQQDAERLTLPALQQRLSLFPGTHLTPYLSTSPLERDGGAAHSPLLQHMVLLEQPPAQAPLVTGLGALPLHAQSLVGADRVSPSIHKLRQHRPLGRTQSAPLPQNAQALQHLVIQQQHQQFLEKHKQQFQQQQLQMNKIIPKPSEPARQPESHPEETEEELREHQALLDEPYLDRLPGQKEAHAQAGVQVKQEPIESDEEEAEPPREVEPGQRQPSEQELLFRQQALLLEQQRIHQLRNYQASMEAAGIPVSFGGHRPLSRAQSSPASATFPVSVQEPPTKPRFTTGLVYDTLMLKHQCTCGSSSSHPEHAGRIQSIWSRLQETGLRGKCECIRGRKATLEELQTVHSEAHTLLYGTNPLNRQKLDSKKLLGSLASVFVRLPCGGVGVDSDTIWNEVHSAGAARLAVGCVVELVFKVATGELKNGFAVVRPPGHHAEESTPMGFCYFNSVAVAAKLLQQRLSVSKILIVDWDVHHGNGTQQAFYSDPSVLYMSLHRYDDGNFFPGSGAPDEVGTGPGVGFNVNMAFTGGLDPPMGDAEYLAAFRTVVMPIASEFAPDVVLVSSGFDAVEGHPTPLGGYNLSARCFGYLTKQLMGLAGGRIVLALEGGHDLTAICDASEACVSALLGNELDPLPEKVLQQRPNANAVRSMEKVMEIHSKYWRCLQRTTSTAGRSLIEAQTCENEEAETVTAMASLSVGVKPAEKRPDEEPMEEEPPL

[8] = biological target: T2, Protein deacetylase HDAC6 (Homo sapiens, UniProt Q9UBN7); assay: Inhibition of HDAC6 using Boc-Lys(Ac)-AMC as substrate incubated 30 mins before substrate addition measured after 30 mins post substrate addition by fluorescence assay
T2 sequence (Q9UBN7 whole entry): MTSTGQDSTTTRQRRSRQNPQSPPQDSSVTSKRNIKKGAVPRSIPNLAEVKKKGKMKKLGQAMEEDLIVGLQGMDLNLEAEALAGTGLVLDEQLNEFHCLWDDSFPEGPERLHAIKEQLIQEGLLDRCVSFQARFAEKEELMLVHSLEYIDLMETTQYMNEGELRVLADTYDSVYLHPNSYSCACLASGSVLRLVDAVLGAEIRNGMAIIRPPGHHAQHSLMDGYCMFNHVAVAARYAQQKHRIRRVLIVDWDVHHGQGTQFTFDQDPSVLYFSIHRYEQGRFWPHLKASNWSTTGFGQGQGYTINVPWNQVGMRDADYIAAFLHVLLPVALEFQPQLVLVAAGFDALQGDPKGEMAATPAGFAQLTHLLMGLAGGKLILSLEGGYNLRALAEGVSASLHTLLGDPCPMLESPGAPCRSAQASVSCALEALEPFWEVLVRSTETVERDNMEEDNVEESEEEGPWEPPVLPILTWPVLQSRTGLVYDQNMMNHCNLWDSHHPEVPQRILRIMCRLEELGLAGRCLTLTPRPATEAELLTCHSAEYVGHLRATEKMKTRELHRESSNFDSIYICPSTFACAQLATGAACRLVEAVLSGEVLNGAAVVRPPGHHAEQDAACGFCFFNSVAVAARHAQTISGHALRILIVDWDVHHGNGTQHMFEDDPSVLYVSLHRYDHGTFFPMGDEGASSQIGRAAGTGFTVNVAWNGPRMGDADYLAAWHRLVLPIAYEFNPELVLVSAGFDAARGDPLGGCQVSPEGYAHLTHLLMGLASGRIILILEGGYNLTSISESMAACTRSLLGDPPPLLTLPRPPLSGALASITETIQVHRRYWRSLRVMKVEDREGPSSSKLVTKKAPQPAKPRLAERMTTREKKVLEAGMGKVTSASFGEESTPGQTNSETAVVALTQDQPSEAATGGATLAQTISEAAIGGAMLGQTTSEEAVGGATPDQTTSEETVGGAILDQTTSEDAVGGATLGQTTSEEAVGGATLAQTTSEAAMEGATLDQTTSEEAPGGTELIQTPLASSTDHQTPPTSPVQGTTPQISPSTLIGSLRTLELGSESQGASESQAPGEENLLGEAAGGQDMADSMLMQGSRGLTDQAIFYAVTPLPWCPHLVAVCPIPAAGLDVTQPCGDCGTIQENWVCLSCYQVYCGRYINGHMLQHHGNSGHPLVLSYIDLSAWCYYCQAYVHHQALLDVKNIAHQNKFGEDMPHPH

[9] = biological target: T3, Histone deacetylase (Homo sapiens) (UniProt Q13547+O15379+Q9UBN7+Q92769+Q9UQL6+Q8WUI4+Q9BY41+Q96DB2+P56524+Q9UKV0+Q969S8); assay: Inhibition of HDAC in human prostate cancer cells assessed as induction of hyperacetylation of histone H3 after 16 hrs by SDS-PAGE and Western blot analysis; type: cell-based; conditions: Cancer cell lines
Outline: (§2)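 Cells exposed to inhibitor at […] for 16 h. Whole-cell lysates made in ice-cold Tris pH 7.4 buffer with Triton X-100, protease and phosphatase inhibitors, run on 13% SDS-PAGE gels. Western blot for acetylated histone H3 (polyclonal) or acetylated alpha-tubulin (monoclonal), beta-actin as loading control, HRP secondary, ECL detection.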

[10] = biological target: T3, Histone deacetylase (Homo sapiens); assay: Inhibition of HDAC in human prostate cancer cells assessed as induction of hyperacetylation of alpha-tubulin after 16 hrs by SDS-PAGE and Western blot analysis; type: cell-based; conditions: Cancer cell lines; outline: as §2

| Structure (SMILES) | IC50 [1] | GI50 ([2]; Homo sapiens, PC-3, 48 h) | GI50 ([3]; Homo sapiens, A549, 48 h) | GI50 ([4]; Homo sapiens, Hep3B, 48 h) | GI50 [2] | GI50 [3] | GI50 [4] | IC50 [5] | IC50 [6] | IC50 [7] | IC50 [8] | inhibition [9] | inhibition [10] |
| --- | --- | --- | --- | --- | --- | --- | --- | --- | --- | --- | --- | --- | --- |
| CC(C)CCc1c(OCCCCCC(=O)NO)ccc(CCC(=O)NO)c1O | 0.2099 µM | 2.52 µM | 5.41 µM | 1.98 µM |  |  |  |  |  |  |  |  |  |
| O=C(CCCCCCC(=O)Nc1ccccc1)NO [VORINOSTAT] |  |  |  |  | 1.02 µM | 0.79 µM | 1.21 µM |  |  |  |  |  |  |
| CC(C)CCc1c(OCCCCC(=O)NO)ccc(CCC(=O)NO)c1O | 0.4263 µM | 14.4 µM | 10 µM | 14.1 µM |  |  |  |  |  |  |  |  |  |
| CC(C)CCc1c(OCCCCCCCC(=O)NO)ccc(CCC(=O)NO)c1O | 0.0289 µM | 1.73 µM | 2.67 µM | 1.27 µM |  |  |  | 0.0415 µM | 0.279 µM | > 10 µM | 0.0142 µM |  |  |
| CC(C)CCc1c(OCCCCCCCC(=O)NO)ccc2c1OC(=O)CC2 | 0.1117 µM | > 30 µM | > 30 µM | > 30 µM |  |  |  |  |  |  |  |  |  |
| CC(C)CCc1c(OCCCCCCC(=O)NO)ccc2c1OC(=O)CC2 | 0.0237 µM | > 30 µM | > 30 µM | > 30 µM |  |  |  | 0.0527 µM | 1.08 µM | > 10 µM | 0.04 µM |  |  |
| CC(C)CCc1c(OCCCCC(=O)NO)ccc2c1OC(=O)CC2 | 0.7116 µM | > 30 µM | > 30 µM | > 30 µM |  |  |  |  |  |  |  |  |  |
| CC(C)CCc1c(OCCCCCCC(=O)NO)ccc2ccc(=O)oc12 | 0.0222 µM |  | 0.66 µM | 0.75 µM |  |  |  | 0.0323 µM | 0.553 µM | > 10 µM | 0.0152 µM | Dose-dependent effect | Dose-dependent effect |
| CC(C)CCc1c(OCCCCCC(=O)NO)ccc2c1OC(=O)CC2 | 0.4255 µM | > 30 µM | > 30 µM | > 30 µM |  |  |  |  |  |  |  |  |  |
| CC(C)CCc1c(OCCCCC(=O)NO)ccc2ccc(=O)oc12 | 0.5232 µM | 1.94 µM | 2.76 µM | 1.31 µM |  |  |  |  |  |  |  |  |  |
| CC(C)CCc1c(OCCCCCCCC(=O)NO)ccc2ccc(=O)oc12 | 0.039 µM |  | 2.19 µM | 3.58 µM |  |  |  |  |  |  |  |  |  |
| CC(C)CCc1c(OCCCCCCC(=O)NO)ccc(CCC(=O)NO)c1O | 0.0246 µM | 4.73 µM | 6.16 µM | 4.72 µM |  |  |  | 0.0429 µM | 0.268 µM | > 10 µM | 0.0159 µM | inactive | inactive |
| CC(C)CCc1c(OCCCCCC(=O)NO)ccc2ccc(=O)oc12 | 0.1282 µM |  | 0.87 µM | 0.8 µM |  |  |  |  |  |  |  |  |  |
